Results published in ChEMBL document CHEMBL4393723, “Caffeic acid phenethyl ester (CAPE)-derivatives act as selective inhibitors of acetylcholinesterase” (Eur J Med Chem, 2019).

Assays:
[1] = system: HT-29; assay: Cytotoxicity against human HT-29 cells measured after 96 hrs by SRB assay; type: cell-based; conditions: for EC50: Homo sapiens, HT-29, 96 h; for Activity: human, ht-29, 96 h
Method in brief: (§1)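 Cells seeded on day 0 and exposed from 24 h to at least six concentrations (1, 3, 7, 12, 20, 30 µM), with final DMSO/DMF at most 0.5%. After 96 h treatment, fixed in 10% TCA for 24 h at 4 °C and stained about 20 min with 0.4% SRB in 1% acetic acid. Bound dye dissolved in 10 mM Tris base, read at 570 nm. EC50 from 4-parameter Hill fit (top 100, bottom 0), three independent experiments in triplicate.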

[2] = system: MCF7; assay: Cytotoxicity against human MCF7 cells measured after 96 hrs by SRB assay; type: cell-based; conditions: for EC50: Homo sapiens, MCF7, 96 h; for Activity: human, mcf7, 96 h; method in brief: as §1
[3] = system: SW-1736; assay: Cytotoxicity against human SW1736 cells measured after 96 hrs by SRB assay; type: cell-based; conditions: for EC50: Homo sapiens, SW-1736, 96 h; for Activity: human, sw-1736, 96 h; method in brief: as §1
[4] = system: A2780; assay: Cytotoxicity against human A2780 cells measured after 96 hrs by SRB assay; type: cell-based; conditions: for EC50: Homo sapiens, A2780, 96 h; for Activity: human, a2780, 96 h; method in brief: as §1
[5] = system: FaDu; assay: Cytotoxicity against human FADU cells measured after 96 hrs by SRB assay; type: cell-based; conditions: for EC50: Homo sapiens, FaDu; for Activity: human, fadu; method in brief: as §1
[6] = system: NIH3T3; assay: Cytotoxicity against mouse NIH/3T3 cells measured after 96 hrs by SRB assay; type: cell-based; conditions: for EC50: Mus musculus, NIH3T3, 96 h; for Activity: mouse, nih3t3, 96 h; method in brief: as §1
[7] = Solubility of the compound; type: physicochemical
[8] = target: T1, Acetylcholinesterase (Electrophorus electricus, UniProt O42275); assay: Mixed inhibition of electric eel AChE using acetylcholine iodide as substrate preincubated for 20 mins followed by substrate addition and measured every minute for 30 mins by Lineweaver-Burk plot analysis
T1 sequence (O42275 whole entry): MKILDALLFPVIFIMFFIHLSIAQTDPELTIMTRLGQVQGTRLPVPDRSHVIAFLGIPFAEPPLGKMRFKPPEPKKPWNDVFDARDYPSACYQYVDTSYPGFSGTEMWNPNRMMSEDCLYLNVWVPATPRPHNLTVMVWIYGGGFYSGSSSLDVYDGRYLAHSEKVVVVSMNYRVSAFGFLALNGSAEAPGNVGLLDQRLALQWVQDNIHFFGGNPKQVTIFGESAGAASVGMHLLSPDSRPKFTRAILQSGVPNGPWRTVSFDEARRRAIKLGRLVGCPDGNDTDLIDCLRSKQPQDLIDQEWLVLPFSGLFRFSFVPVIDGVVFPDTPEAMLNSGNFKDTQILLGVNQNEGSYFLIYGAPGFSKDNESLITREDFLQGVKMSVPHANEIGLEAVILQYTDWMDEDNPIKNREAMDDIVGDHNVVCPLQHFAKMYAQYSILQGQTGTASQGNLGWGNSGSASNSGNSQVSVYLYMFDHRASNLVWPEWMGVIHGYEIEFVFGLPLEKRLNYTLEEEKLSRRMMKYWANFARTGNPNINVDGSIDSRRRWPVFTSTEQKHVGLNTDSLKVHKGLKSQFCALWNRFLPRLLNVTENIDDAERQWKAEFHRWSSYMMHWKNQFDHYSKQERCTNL

[9] = target: T1, Acetylcholinesterase; assay: Mixed inhibition of electric eel AChE using butyrylcholine iodide as substrate preincubated for 20 mins followed by substrate addition and measured every minute for 30 mins Dixon/Cornish-Bowden plot analysis

With `COc1ccc(/C=C/C(=O)OCCc2ccccc2)cc1OC` the EC50 [1] was 16.7 µM, the EC50 [2] was 16.2 µM and the EC50 [3] was 16.7 µM. The EC50 [4] was 17 µM, the EC50 [5] was 17.2 µM and the EC50 [6] was 17.7 µM.
In the case of `O=C(/C=C/c1ccc(OCc2ccccc2)c(OCc2ccccc2)c1)OCCc1ccc(OC(=O)/C=C/c2ccc(OCc3ccccc3)c(OCc3ccccc3)c2)cc1`, the solubility [7] is reported as “Insoluble”.
For `O=C(/C=C/c1ccc(OCc2ccccc2)c(OCc2ccccc2)c1)OCCc1ccccc1O`, the Ki [8] was 8.55 µM and the Ki [9] was 12.1 µM.
In the case of `O=C(/C=C/c1ccc(OCc2ccccc2)c(OCc2ccccc2)c1)OCCc1cccc(OC(=O)/C=C/c2ccc(OCc3ccccc3)c(OCc3ccccc3)c2)c1`, the solubility [7] is reported as “Insoluble”.
For `COc1cc(/C=C/C(=O)OCCc2ccccc2)cc(OC)c1OCCc1ccccc1`, the Activity [1] was “Non-Toxic”, the Activity [2] was “Non-Toxic” and the Activity [3] was “Non-Toxic”. The Ki [8] was 1.97 µM, the Activity [4] was “Non-Toxic” and the Activity [5] was “Non-Toxic”. The Ki [9] was 2.44 µM and the Activity [6] was “Non-Toxic”.
In the case of `O=C(/C=C/c1ccc(OCc2ccccc2)c(OCc2ccccc2)c1)OCCc1ccccc1OC(=O)/C=C/c1ccc(OCc2ccccc2)c(OCc2ccccc2)c1`, the solubility [7] is reported as “Insoluble”.
In the case of `O=C(/C=C/c1ccc(OCc2ccccc2)c(OCc2ccccc2)c1)OCCc1ccc(OC(=O)/C=C/c2ccc(OCc3ccccc3)c(OCc3ccccc3)c2)c(OC(=O)/C=C/c2ccc(OCc3ccccc3)c(OCc3ccccc3)c2)c1`, the Activity [1] is reported as “Non-Toxic”, the Activity [2] is reported as “Non-Toxic” and the Activity [3] is reported as “Non-Toxic”. The Ki [8] was 0.72 µM, the Activity [4] was “Non-Toxic” and the Activity [5] was “Non-Toxic”. The Ki [9] was 1.8 µM and the Activity [6] was “Non-Toxic”.
Compound `O=C(/C=C/c1cccc(Cl)c1)OCCc1ccccc1` has a Ki [8] of 14.2 µM and a Ki [9] of 56.6 µM.
`COc1ccc(/C=C/C(=O)OCCc2ccccc2)c(OC)c1` gave a Ki [8] of 11.9 µM and a Ki [9] of 34.8 µM.
Work on `O=C(/C=C/c1cccc(Br)c1)OCCc1ccccc1` yielded a Ki [8] of 8.82 µM and a Ki [9] of 30.9 µM.
`O=C(/C=C/c1ccc(O)c(O)c1)OCCc1ccccc1` [CAFFEIC ACID PHENETHYL ESTER] gave an EC50 [1] of over 30 µM, an EC50 [2] of 12.1 µM and an EC50 [3] of 4.7 µM. For the same compound, the EC50 [4] was 3.5 µM, the EC50 [5] was 12.1 µM and the EC50 [6] was 21.4 µM.
